The values below come from ChEMBL document CHEMBL4385610, “Selective Inhibition of Histone Deacetylase 10: Hydrogen Bonding to the Gatekeeper Residue is Implicated” (J Med Chem, 2019).

Usually IC50 stands for the midpoint of a concentration-inhibition curve.

Calls of active or inactive are those of the source. No cut-off for these calls is given here. Bounds are passed on as bounds.

In one assay the target is T1, Histone deacetylase 8 (Homo sapiens, UniProt Q9BY41).
T1 sequence (Q9BY41 whole entry): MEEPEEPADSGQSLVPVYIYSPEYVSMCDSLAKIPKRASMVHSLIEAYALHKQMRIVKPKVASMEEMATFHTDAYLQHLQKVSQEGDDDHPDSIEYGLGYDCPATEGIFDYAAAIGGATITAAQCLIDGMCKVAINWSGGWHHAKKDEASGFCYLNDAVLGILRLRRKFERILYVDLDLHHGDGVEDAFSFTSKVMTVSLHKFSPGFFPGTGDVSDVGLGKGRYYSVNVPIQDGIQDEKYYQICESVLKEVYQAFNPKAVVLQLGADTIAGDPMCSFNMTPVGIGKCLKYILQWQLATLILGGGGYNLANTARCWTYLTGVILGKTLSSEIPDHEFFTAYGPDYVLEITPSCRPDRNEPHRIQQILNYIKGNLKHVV
The assay can be described thus: Inhibition of recombinant human full length C-terminal His-tagged HDAC8 expressed in baculovirus infected insect cells measured after 40 mins by HDAC-Glo1/2 luminescent assay.

Assay [1] concerns the target T2, Polyamine deacetylase HDAC10 (Homo sapiens, UniProt Q969S8).
T2 sequence (Q969S8 whole entry): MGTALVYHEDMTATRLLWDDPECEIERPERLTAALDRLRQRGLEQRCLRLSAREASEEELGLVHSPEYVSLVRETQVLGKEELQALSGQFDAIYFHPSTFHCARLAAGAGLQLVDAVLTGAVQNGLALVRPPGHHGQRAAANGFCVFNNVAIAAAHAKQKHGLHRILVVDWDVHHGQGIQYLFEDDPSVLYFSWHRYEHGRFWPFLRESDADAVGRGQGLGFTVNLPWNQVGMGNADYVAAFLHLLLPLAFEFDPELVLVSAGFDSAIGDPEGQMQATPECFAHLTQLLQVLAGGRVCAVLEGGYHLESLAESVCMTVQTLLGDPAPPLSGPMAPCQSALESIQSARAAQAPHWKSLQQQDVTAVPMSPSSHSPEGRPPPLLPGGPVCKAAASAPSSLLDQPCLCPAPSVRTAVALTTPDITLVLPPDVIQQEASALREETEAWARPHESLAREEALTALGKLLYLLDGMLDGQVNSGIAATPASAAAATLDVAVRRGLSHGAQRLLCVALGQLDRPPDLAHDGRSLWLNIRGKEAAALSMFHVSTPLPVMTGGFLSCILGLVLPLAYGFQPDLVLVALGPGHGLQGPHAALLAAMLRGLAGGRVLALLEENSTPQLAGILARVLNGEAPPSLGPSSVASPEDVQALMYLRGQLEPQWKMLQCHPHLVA
The assay is described as follows: Inhibition of dye-labeled tracer binding to HDAC10 (unknown origin) transfected in human HeLa cells measured after 2 hrs by nano-luciferase reporter gene-based BRET assay. Format: cell-based. On the technique in general: A reporter such as luciferase makes a cellular process visible.

For another assay, the target named is Histone deacetylase 2 (Homo sapiens, UniProt Q92769). The assay is described as follows: Inhibition of recombinant full-length C-terminal His-tagged human HDAC2 expressed in baculovirus infected Sf9 insect cells measured after 40 mins by HDAC-Glo1/2 luminescent assay. Type of assay: cell-based.
Chain of Histone deacetylase 2 (Q92769 whole entry, the tested form may be a part): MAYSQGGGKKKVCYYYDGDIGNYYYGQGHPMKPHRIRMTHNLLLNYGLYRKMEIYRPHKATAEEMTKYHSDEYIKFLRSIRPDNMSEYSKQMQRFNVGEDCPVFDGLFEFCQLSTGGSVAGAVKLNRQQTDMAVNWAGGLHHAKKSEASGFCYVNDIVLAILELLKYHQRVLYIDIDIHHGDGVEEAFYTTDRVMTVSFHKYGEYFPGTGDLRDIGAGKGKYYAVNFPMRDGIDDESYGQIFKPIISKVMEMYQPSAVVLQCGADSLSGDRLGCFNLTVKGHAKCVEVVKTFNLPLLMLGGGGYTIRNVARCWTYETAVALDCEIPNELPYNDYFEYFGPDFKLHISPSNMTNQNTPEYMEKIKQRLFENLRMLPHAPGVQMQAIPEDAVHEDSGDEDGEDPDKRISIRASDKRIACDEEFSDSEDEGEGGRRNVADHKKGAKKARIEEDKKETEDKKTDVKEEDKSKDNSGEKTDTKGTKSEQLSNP
The target of assay [2] is Histone deacetylase 3/Nuclear receptor corepressor 2 (HDAC3/NCoR2) (Homo sapiens, UniProt O15379). The assay can be described thus: Inhibition of human recombinant full length C-terminal His-tagged HDAC3 (1 to 428 residues)/N-terminal GST-tagged NCOR2 (395 to 489 residues) expressed in baculovirus infected insect cells measured after 40 mins by HDAC-Glo1/2 luminescent assay.
Chain of Histone deacetylase 3/Nuclear receptor corepressor 2 (HDAC3/NCoR2) (O15379 whole entry, the tested form may be a part): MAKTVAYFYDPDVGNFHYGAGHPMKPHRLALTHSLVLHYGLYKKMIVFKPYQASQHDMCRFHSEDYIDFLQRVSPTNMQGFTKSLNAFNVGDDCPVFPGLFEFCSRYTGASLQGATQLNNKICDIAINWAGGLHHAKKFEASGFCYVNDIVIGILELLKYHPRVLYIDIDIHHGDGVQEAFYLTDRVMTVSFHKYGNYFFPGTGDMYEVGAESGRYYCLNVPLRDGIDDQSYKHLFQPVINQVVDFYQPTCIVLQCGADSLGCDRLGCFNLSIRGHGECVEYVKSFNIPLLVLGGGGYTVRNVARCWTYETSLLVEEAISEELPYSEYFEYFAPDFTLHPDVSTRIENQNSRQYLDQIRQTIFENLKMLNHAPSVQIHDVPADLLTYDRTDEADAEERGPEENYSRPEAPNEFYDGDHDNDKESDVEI
Chain of Histone deacetylase 3/Nuclear receptor corepressor 2 (HDAC3/NCoR2) (Q9Y618 whole entry, further chain, the tested form may be a part): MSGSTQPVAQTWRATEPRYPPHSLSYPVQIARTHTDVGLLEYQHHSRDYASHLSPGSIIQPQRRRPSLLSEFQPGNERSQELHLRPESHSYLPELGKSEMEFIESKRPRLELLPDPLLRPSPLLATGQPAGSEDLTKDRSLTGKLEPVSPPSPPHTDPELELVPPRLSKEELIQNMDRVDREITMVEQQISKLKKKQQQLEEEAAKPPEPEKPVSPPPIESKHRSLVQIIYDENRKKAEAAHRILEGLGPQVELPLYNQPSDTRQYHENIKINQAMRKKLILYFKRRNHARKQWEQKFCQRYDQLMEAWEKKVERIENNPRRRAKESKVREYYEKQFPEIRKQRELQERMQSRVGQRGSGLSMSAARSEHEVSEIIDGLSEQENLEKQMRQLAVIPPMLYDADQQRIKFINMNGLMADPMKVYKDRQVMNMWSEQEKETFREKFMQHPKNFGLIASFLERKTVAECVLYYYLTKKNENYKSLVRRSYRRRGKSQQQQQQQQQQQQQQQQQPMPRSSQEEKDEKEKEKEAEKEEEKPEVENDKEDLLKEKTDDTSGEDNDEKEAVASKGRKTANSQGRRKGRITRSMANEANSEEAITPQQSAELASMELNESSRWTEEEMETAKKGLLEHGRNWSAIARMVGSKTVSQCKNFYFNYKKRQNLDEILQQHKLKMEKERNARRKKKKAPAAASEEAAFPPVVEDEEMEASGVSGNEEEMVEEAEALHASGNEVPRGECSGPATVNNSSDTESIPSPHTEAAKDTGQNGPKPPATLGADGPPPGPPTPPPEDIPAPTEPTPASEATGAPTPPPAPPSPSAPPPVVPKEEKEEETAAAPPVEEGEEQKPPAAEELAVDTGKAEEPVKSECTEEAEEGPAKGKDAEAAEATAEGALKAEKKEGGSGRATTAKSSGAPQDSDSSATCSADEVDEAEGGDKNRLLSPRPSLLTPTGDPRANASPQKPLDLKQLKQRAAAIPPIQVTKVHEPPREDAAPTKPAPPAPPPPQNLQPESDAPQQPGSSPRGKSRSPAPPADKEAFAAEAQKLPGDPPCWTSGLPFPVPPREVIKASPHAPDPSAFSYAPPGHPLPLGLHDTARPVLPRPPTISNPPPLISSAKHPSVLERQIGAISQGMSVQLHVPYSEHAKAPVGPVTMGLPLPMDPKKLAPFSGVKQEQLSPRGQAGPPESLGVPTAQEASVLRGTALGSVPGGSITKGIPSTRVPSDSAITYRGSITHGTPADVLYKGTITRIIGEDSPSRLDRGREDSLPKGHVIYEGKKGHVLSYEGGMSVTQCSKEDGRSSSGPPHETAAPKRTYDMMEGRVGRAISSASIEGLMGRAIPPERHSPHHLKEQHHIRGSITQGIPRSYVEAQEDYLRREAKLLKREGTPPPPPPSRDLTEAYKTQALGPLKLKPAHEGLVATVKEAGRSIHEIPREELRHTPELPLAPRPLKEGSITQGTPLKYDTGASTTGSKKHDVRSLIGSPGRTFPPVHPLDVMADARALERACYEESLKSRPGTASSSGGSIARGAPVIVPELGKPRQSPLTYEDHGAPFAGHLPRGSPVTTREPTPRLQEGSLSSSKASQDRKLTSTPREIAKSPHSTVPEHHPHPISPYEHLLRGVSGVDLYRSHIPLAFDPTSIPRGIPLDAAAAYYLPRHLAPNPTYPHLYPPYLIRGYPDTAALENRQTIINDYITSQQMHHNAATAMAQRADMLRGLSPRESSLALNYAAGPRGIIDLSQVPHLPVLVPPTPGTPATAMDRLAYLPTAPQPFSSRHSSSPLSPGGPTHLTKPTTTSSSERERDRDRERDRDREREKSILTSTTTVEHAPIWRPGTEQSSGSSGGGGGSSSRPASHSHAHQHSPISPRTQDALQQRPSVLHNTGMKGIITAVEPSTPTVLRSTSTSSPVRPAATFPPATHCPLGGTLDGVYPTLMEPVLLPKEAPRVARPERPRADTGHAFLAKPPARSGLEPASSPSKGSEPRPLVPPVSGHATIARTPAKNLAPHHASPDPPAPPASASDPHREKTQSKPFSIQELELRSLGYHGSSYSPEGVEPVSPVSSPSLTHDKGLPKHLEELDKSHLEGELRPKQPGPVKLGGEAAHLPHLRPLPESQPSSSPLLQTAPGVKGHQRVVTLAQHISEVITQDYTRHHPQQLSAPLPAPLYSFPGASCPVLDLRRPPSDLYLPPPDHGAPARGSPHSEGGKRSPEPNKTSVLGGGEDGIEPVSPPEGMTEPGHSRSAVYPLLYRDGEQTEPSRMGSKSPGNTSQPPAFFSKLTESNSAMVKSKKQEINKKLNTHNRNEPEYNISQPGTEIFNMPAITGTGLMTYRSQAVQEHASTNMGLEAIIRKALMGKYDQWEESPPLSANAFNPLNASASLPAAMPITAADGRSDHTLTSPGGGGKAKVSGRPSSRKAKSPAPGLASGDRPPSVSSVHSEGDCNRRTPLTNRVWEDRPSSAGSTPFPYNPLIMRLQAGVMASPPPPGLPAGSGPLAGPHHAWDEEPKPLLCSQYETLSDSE

The target in assay [3] is T2, Polyamine deacetylase HDAC10. The assay is described as follows: Inhibition of tubastatin-Alexa647-tracer binding to recombinant GST-tagged HDAC10 (unknown origin) measured after 1 hr by TR-FRET assay.
The target in a further assay is Histone deacetylase 1 (Homo sapiens, UniProt Q13547). The assay can be described thus: Inhibition of recombinant full-length C-terminal FLAG-fused/His-tagged human HDAC1 expressed in baculovirus infected Sf9 insect cells measured after 40 mins by HDAC-Glo1/2 luminescent assay.
Chain of Histone deacetylase 1 (Q13547 whole entry, the tested form may be a part): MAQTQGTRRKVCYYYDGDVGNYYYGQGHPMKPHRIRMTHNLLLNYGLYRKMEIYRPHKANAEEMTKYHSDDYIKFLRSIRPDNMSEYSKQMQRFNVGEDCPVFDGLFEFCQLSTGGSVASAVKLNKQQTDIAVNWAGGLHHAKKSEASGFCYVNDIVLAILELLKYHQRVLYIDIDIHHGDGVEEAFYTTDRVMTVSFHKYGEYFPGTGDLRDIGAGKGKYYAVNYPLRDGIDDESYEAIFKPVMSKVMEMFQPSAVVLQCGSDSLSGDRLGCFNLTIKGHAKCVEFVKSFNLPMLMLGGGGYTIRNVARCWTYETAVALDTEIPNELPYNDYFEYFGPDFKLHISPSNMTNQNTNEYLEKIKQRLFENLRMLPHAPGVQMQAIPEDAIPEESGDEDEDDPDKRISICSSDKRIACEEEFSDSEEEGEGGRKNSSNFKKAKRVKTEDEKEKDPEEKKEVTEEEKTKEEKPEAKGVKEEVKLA
The target of assay [4] is T3, Protein deacetylase HDAC6 (Homo sapiens, UniProt Q9UBN7).
T3 sequence (Q9UBN7 whole entry): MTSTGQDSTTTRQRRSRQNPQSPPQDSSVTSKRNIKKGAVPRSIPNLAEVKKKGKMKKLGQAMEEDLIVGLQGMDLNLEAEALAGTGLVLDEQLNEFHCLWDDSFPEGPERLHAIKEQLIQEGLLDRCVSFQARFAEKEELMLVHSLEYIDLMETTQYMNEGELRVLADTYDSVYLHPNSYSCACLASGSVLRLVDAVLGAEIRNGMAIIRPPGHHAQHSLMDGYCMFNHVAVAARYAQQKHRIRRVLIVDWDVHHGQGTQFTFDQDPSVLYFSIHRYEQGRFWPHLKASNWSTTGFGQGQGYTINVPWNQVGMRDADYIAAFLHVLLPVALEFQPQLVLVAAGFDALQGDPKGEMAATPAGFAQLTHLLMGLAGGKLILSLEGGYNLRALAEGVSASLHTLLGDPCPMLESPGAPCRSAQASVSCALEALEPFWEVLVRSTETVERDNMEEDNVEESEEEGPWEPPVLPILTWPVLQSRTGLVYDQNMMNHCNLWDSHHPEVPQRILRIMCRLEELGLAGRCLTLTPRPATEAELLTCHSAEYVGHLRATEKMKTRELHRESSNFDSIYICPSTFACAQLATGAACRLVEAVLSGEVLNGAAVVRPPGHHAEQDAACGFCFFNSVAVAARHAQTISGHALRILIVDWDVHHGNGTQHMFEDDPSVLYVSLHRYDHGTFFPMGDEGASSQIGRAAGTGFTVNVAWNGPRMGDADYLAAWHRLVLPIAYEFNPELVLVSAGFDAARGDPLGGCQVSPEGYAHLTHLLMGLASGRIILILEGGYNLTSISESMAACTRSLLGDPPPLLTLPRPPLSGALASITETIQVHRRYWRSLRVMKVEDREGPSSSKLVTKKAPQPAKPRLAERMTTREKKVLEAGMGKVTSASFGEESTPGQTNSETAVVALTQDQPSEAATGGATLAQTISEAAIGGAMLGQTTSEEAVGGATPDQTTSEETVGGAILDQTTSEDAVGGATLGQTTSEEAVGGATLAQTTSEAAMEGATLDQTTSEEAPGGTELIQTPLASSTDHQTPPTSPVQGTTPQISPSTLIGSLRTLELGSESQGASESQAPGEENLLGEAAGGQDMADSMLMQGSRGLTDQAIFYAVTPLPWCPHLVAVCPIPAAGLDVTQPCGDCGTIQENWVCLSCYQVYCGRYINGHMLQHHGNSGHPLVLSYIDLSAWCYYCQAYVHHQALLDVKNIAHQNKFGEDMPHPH
The assay is described as follows: Inhibition of dye-labeled tracer binding to HDAC6 (unknown origin) transfected in human HeLa cells measured after 2 hrs by nano-luciferase reporter gene-based BRET assay. Type of assay: cell-based. In outline:
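Live-cell target engagement by BRET: cells overexpressing nano-luciferase-tagged HDAC6 or HDAC10 are given a dye-labelled tracer and the nano-luciferase substrate, and a competing binder disrupts BRET. pIC50 comes from pooled data of two biological replicates, each run in triplicate. The selectivity fold is taken from the HDAC10 and HDAC6 BRET values.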

Assay [5] deals with T4, Protein deacetylase HDAC6 (Homo sapiens) (UniProt Q9UBN7).
T4 sequence (whole entry): T3 sequence (Q9UBN7 whole entry)
The assay is described as follows: Inhibition of HDAC6 in human BE(2)-C cells assessed as increase in tubulin acetylation at 10 uM measured after 24 hrs by Western blot analysis. Format: cell-based. In outline:
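In the neuroblastoma BE(2)-C line, HDAC6 inhibition is read as tubulin acetylation by Western blot, comparing acetylated tubulin with total tubulin.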

As to `O=C(NO)c1ccc(Cn2c3c(c4ccccc42)COCC3)cc1`, the IC50 is 794 nM at Histone deacetylase 8; 1000 nM in assay [1]; 7940 nM on Histone deacetylase 2; 1260 nM in assay [2]; 631 nM in assay [3]; 1580 nM at Histone deacetylase 1. Besides, the IC50 in assay [4] was 20 nM.
Consider `CN1CCc2c(n(Cc3ccc(C(=O)NO)cc3)c3ccccc23)C1`, for which the IC50 on Histone deacetylase 8 is 3980 nM; in assay [1], 158 nM; at Histone deacetylase 2, 25100 nM; in assay [2], 3980 nM; in assay [3], 200 nM; on Histone deacetylase 1, 3160 nM. Further, the IC50 in assay [4] is 63.1 nM.
In the case of `O=C(NO)c1ccc(Cn2cc(CCO)c3ccccc32)cc1`, the IC50 in assay [1] is 200 nM; in assay [3], 79.4 nM; in assay [4], 31.6 nM.
Taken in the same sequence, the figures for `O=C(NO)c1ccc(Cn2c3ccccc3c3ccccc32)cc1` were 3980 nM, 2000 nM and 39.8 nM.
Take `CN(C)Cc1nn(Cc2ccc(C(=O)NO)cc2)c2ccccc12`: the IC50 at Histone deacetylase 8 is 794 nM; on Histone deacetylase 2, 7940 nM; in assay [2] it was 794 nM; in assay [3], 20 nM; on Histone deacetylase 1, 1260 nM; in assay [4] it was 126 nM.
Consider `CC(C)(C)OC(=O)NCc1cn(Cc2ccc(C(=O)NO)cc2)c2ccccc12`, for which the IC50 in assay [1] is 251 nM; in assay [3], 158 nM; in assay [4], 79.4 nM.
As for `CN(C)Cc1cn(Cc2ccc(C(=O)NO)cc2)c2ccccc12`, the IC50 was 398 nM on Histone deacetylase 8; 3.98 nM in assay [1]; 6310 nM at Histone deacetylase 2; 631 nM in assay [2]; 5.01 nM in assay [3]; 1000 nM on Histone deacetylase 1. Moreover, the IC50 in assay [4] is 158 nM.
Regarding `O=C(CCCCCCNC(=O)c1cnc(N(c2ccccc2)c2ccccc2)nc1)NO` [RICOLINOSTAT], the IC50 in assay [1] was 1580 nM; in assay [3], 126 nM.
Regarding `C#Cc1cccc(Nc2ncnc3cc(OC)c(OCCCCCCC(=O)NO)cc23)c1` [CUDC-101], the IC50 in assay [1] is 398 nM; in assay [3], 126 nM.
For `O=C(NO)c1ccc(Cn2ccc3ccccc32)cc1`, the IC50 was 158 nM in assay [1], 63.1 nM in assay [3] and 63.1 nM in assay [4].
Turning to `Cn1cncc1-c1cn(Cc2ccc(C(=O)NO)cc2)c2ccccc12`, the concentration for half-maximal inhibition (IC50) on Histone deacetylase 8 is 398 nM; in assay [1] it was 50.1 nM; on Histone deacetylase 2 it was 3160 nM; in assay [2] it was 501 nM; in assay [3], 25.1 nM; on Histone deacetylase 1 it was 631 nM. Besides, the 50% inhibitory concentration (IC50) in assay [4] was 79.4 nM.
On to `COCCc1cn(Cc2ccc(C(=O)NO)cc2)c2ccccc12`, for which the IC50 in assay [1] was 200 nM; in assay [3], 126 nM; in assay [4] it was 63.1 nM.
Consider `O=C(NO)c1ccc(CC(=O)N(CCO)c2ccccc2)cc1`, for which the IC50 was 316 nM in assay [1] and 79.4 nM in assay [3].
`O=C(NO)c1ccc(Cn2c3c(c4ccccc42)CCCC3)cc1`: the IC50 is 2510 nM in assay [1], 1000 nM in assay [3] and 63.1 nM in assay [4].
As to `CC(C)(C)c1cc2ccccc2n1Cc1ccc(C(=O)NO)cc1`, the values for the half-inhibitory concentration (IC50) in assay [1], in assay [3] and in assay [4] were over 39800 nM, 5010 nM and 2000 nM, respectively. The inhibition result in assay [5] is “Active”.
Regarding `Cn1cc(CNCC2CCN(c3ncc(C(=O)NO)cn3)CC2)c2ccccc21` [QUISINOSTAT], the figures for the IC50 in assay [1] and in assay [3] were 39.8 nM and 10 nM, respectively.
For `CC(C)(C)OC(=O)Nc1ccc(-c2cc(C(=O)NCCCCCCC(=O)NO)no2)cc1` the same measures were 794 nM and 316 nM.
Turning to `CC(=O)N1CCc2c(c3ccccc3n2Cc2ccc(C(=O)NO)cc2)C1`, the IC50 is 2000 nM in assay [1], 501 nM in assay [3] and 79.4 nM in assay [4].
Regarding `CN(C)CCc1cn(Cc2ccc(C(=O)NO)cc2)c2ccccc12`, the IC50 in assay [1] is 25.1 nM; in assay [3], 20 nM.
For the compound `Cc1c(C)n(Cc2ccc(C(=O)NO)cc2)c2ccccc12`, the IC50 at Histone deacetylase 8 is 1580 nM; in assay [1] it was 631 nM; at Histone deacetylase 2 it was 12600 nM; in assay [2], 3160 nM; in assay [3] it was 316 nM; at Histone deacetylase 1, 2510 nM. Further, the IC50 in assay [4] was 31.6 nM.
As for `CN1CCCC1c1cn(Cc2ccc(C(=O)NO)cc2)c2ccccc12` (racemic), the half-inhibitory concentration (IC50) at Histone deacetylase 8 was 398 nM; in assay [1], 5.01 nM; at Histone deacetylase 2, 2000 nM; in assay [2] it was 158 nM; in assay [3], 5.01 nM; at Histone deacetylase 1 it was 316 nM. In assay [4], the IC50 was 126 nM.
With `O=C(NO)c1ccc(Cn2cc(CN3CCCC3)c3ccccc32)cc1`, the IC50 at Histone deacetylase 8 was 316 nM; in assay [1], 3.98 nM; on Histone deacetylase 2, 6310 nM; in assay [2], 398 nM; in assay [3] it was 3.98 nM; on Histone deacetylase 1 it was 794 nM. For the same compound, the IC50 in assay [4] is 158 nM.
Turning to `O=C(NO)c1ccc(Cn2c3c(c4ccccc42)CSCC3)cc1`, the IC50 is 398 nM in assay [1], 316 nM in assay [3] and 126 nM in assay [4].
